{"source": "paper PMC7449315", "about": "(Journal for Immunotherapy of Cancer, 2020)", "biological_target": "tumor IDO1 (Mus musculus, UniProt P28776)", "sequence (P28776 whole entry)": "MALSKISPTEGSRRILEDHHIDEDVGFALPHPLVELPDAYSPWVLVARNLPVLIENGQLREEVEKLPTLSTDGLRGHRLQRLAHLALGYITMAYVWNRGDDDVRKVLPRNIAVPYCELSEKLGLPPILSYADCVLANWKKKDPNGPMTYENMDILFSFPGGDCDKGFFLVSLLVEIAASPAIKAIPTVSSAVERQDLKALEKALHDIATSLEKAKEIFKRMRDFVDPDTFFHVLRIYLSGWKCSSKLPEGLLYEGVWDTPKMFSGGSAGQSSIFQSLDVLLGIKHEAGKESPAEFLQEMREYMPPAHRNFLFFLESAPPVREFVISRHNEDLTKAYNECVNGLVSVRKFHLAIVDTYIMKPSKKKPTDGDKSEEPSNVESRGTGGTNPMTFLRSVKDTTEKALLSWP", "assay_type": "in vivo", "conditions": "MC38 tumor-bearing mice; 30, 75 or 200 mg/kg", "method_in_brief": "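Female adult C57BL/6 mice were inoculated subcutaneously with 0.5×10^6 IDO1-expressing MC38 colon carcinoma cells. At average tumor volumes of about 200–250 mm3 they received a single oral dose of the test compound (30, 75 or 200 mg/kg) or vehicle. Plasma, liver and tumor were sampled at 1, 2, 4, 8 and 24 h. Drug, kynurenine and tryptophan were measured by LC-MS/MS, and the kynurenine:tryptophan ratio was derived. Data are mean±SEM.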", "data": [{"smiles": "NS(=O)(=O)[C@H]1CC[C@](F)(CC[C@H]2c3ccccc3-c3cncn32)CC1", "note": "[M4112]", "values": [{"measurement": "kynurenine:tryptophan ratio in the liver and plasma", "result": "dose-dependent reduction"}]}]}
